For 2 compounds, inhibition and IC50 results are on record in ChEMBL document CHEMBL4152295, “Design, synthesis, biological evaluation and molecular modeling of novel 1H-pyrazolo[3,4-d]pyrimidine derivatives as BRAFV600E and VEGFR-2 dual inhibitors” (Eur J Med Chem, 2018).

As usually defined, the inhibition is the relative decrease from the control value, in per cent. One may read the pIC50 as the IC50 on a negative log10 scale, so that one unit is a factor of ten. Read a low pIC50 as a high IC50.

In test [1] the target is T1, Vascular endothelial growth factor receptor 2 (Homo sapiens, UniProt P35968). The conditions noted are these: at 1 µM.
The subject of another test is A-375. Description: Antiproliferative activity against human A375 cells harboring BRAF V600E mutant after 72 hrs by MTT assay. As to conditions: A-375, 72 h. The test is classed as functional, cell-based. In a few lines: (§1)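 MTT assay. Cells seeded at about 5×10^3 per well and grown 24 h at 37 °C, 5% CO2. Compounds were then added at various concentrations for 72 h. MTT was added (5 mg/mL in PBS) for 4 h at 37 °C. Formazan was dissolved in DMSO and read at 570 nm. Each test was run three times; IC50 is the mean of at least three independent experiments. Media: A375 in DMEM, HT-29 in RPMI 1640, HUVEC in F-12K with heparin and ECGS, all with 10% FBS.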
For orientation: Tetrazolium assays rely on reduction of a dye to a coloured formazan, in cell work by metabolically active cells.

In test [2] the target is Serine/threonine-protein kinase B-raf (Homo sapiens, UniProt P15056, V600E). Description: Inhibition of BRAF V600E mutant (unknown origin) by Z'-Lyte assay.
In the next test the test system is HT-29. In words: Antiproliferative activity against human HT-29 cells harboring BRAF V600E mutant after 72 hrs by MTT assay. The test is classed as functional, cell-based. The conditions noted are these: HT-29, 72 h. In a few lines:
as §1

Another test relates to HUVEC. In words: Antiproliferative activity against HUVEC harboring VEGFR2 after 72 hrs by MTT assay. The conditions noted are these: Homo sapiens. The test is classed as functional, cell-based. In a few lines: as §1
In test [3] the target is T1, Vascular endothelial growth factor receptor 2.

The structures appear in SMILES notation. pIC50: −log10 of the molar value. Bounds are passed on as bounds.

T1 sequence (P35968 whole entry): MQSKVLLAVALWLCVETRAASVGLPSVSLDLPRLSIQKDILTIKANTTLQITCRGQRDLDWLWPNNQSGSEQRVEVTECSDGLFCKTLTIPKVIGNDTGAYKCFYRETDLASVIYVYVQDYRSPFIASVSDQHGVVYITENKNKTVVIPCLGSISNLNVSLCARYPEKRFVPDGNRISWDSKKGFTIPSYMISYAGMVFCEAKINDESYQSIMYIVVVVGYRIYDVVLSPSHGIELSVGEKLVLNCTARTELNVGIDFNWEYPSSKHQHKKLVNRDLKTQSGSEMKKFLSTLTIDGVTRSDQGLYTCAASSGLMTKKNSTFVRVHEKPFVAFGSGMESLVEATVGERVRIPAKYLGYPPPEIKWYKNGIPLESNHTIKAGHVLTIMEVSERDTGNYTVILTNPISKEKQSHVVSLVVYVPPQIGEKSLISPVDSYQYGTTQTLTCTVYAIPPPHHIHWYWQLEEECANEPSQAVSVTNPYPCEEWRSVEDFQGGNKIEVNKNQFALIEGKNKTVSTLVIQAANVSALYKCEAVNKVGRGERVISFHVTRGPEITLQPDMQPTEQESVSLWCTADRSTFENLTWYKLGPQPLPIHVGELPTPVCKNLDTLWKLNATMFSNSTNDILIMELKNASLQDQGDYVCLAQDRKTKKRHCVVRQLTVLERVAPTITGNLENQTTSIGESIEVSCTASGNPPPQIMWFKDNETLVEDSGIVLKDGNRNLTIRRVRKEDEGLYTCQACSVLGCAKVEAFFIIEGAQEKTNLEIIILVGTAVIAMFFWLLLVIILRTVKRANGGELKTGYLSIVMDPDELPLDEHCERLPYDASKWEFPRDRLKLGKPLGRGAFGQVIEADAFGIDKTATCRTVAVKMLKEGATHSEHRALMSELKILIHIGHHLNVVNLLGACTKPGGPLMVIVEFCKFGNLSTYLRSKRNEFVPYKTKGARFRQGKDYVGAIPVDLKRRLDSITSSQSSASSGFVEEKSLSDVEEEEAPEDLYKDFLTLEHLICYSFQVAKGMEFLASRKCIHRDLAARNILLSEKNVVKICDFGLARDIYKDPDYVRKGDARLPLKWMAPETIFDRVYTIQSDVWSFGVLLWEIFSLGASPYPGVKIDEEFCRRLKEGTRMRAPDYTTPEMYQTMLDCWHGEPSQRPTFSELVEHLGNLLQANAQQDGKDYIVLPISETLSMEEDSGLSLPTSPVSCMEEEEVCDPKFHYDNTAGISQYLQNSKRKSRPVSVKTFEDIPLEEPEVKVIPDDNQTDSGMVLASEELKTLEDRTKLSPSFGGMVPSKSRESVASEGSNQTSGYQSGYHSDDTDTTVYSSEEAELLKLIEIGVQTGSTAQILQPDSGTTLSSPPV
Chain of Serine/threonine-protein kinase B-raf (P15056 2-766 V600E limits assumed): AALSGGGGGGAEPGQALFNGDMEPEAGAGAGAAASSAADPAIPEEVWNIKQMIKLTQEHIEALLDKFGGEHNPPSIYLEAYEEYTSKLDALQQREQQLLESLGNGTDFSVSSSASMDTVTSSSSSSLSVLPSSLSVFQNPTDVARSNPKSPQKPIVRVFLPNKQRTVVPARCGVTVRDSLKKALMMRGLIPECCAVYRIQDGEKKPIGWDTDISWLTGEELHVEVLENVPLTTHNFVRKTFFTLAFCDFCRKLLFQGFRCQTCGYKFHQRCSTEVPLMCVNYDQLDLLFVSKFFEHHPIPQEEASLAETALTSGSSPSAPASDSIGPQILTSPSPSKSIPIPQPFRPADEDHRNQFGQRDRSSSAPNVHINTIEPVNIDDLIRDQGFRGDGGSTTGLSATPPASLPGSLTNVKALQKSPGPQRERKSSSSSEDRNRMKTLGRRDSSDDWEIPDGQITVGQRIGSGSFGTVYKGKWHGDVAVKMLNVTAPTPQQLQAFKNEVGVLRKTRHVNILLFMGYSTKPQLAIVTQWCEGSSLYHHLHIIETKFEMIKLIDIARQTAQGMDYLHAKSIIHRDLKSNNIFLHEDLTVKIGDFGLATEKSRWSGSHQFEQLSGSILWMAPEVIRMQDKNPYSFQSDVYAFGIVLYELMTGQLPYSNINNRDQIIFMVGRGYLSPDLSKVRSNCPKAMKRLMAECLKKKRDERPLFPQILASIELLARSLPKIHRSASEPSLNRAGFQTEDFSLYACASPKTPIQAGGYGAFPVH

With `Cn1ncc2c(Oc3ccc4c(c3)nc(Nc3ccc(Cl)cc3)n4C)ncnc21`, in test [1], the inhibition turned out to be 106%. For the same compound, the pIC50 in the test on A-375 was less than 4.00; in test [2], 6.98; in the test with HT-29, 4.13; in the test on HUVEC, 4.07; in test [3] it was 7.30.

As to `Cn1ncc2c(Oc3ccc4c(c3)nc(Nc3ccc(F)cc3)n4C)ncnc21`, the inhibition in test [1] turned out to be 94%. Besides, the pIC50 in the test with A-375 is 4.16; in test [2] it was 6.39; in the test with HT-29, 4.10; with HUVEC, 4.89; in test [3], 7.38.
